ChEMBL document CHEMBL1153841, “The antifungal polyketide ambruticin targets the HOG pathway” (2007)
≈ marks a conversion by molar mass, not a printed value. Calls of active or inactive are those of the source. No cut-off for these calls is given here.

Key:
Saccharomyces cerevisiae [1] = experiment: Antifungal activity against Saccharomyces cerevisiae ATCC 201388 carrying pYES2-hik1-H736V in SD/-Ura medium after 48 hrs by CLSI susceptibility test; format: functional; conditions: ATCC 201388, 48 h
How it was run: (§1)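 Broth MIC following CLSI M27, except that inoculum prep and test medium used SD/−Ura in place of RPMI. Read at 48 h. MIC-0 is the concentration giving 90% growth reduction versus the untreated control.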

Saccharomyces cerevisiae [2] = experiment: Antifungal activity against Saccharomyces cerevisiae ATCC 201388 carrying pYES2-hik1-D1153E in SD/-Ura medium after 48 hrs by CLSI susceptibility test; format: functional; conditions: ATCC 201388, 48 h; how it was run: as §1
Saccharomyces cerevisiae [3] = experiment: Antifungal activity against Saccharomyces cerevisiae ATCC 201388 carrying pYES2-hik1-D1153E in SG/-Ura medium after 48 hrs by CLSI susceptibility test; format: functional; conditions: ATCC 201388, 48 h
How it was run: (§2)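 CLSI M27 broth MIC, modified so that SG/−Ura served as both inoculum-preparation and test medium in place of RPMI. Uracil is omitted to select for plasmid maintenance. Read after 48 h of incubation. MIC-0 is the concentration causing 90% reduction in growth relative to the untreated control.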

Saccharomyces cerevisiae [4] = experiment: Antifungal activity against Saccharomyces cerevisiae ATCC 201388 carrying pYES2-HIK1 in SG/-Ura medium after 48 hrs by CLSI susceptibility test; format: functional; conditions: ATCC 201388, 48 h; how it was run: as §2
Saccharomyces cerevisiae [5] = experiment: Antifungal activity against Saccharomyces cerevisiae ATCC 201388 carrying pYES2-hik1-H736V in SG/-Ura medium after 48 hrs by CLSI susceptibility test; format: functional; conditions: ATCC 201388, 48 h; how it was run: as §2
Saccharomyces cerevisiae [6] = experiment: Antifungal activity against Saccharomyces cerevisiae ATCC 201388 carrying pYES2 in SD/-Ura medium after 48 hrs by CLSI susceptibility test; format: functional; conditions: ATCC 201388, 48 h; how it was run: as §1
Saccharomyces cerevisiae [7] = experiment: Antifungal activity against Saccharomyces cerevisiae ATCC 201388 carrying pYES2-HIK1 in SD/-Ura medium after 48 hrs by CLSI susceptibility test; format: functional; conditions: ATCC 201388, 48 h; how it was run: as §1
Saccharomyces cerevisiae [8] = experiment: Antifungal activity against Saccharomyces cerevisiae ATCC 201388 carrying pYES2 in SG/-Ura medium after 48 hrs by CLSI susceptibility test; format: functional; conditions: ATCC 201388, 48 h; how it was run: as §2
Saccharomyces cerevisiae [9] = experiment: Elevation of Hog1 phosphorylation Saccharomyces cerevisiae ATCC 201388 carrying pYES2-HIK1 at 25 ppm after 4 hrs in SD/-Ura medium by Western blot analysis; format: functional, organism-based
How it was run: (§3)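 Overnight cultures in SD/−Ura resuspended in fresh SD/−Ura and grown 4 h, then exposed 10 min to compound (25 ppm), 0.5 M NaCl, or left untreated. Soluble protein from cell extracts Western blotted with anti-p38 antibody against doubly phosphorylated T180/Y182 (phospho-Hog1) and anti-C-terminal Hog1 antibody (total Hog1). Detection by HRP-conjugated secondary antibody with ECL Plus.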

Saccharomyces cerevisiae [10] = experiment: Elevation of Hog1 phosphorylation Saccharomyces cerevisiae ATCC 201388 carrying pYES2 at 25 ppm after 4 hrs in SD/-Ura medium by Western blot analysis; format: functional, organism-based; how it was run: as §3
Saccharomyces cerevisiae [11] = experiment: Elevation of Hog1 phosphorylation Saccharomyces cerevisiae ATCC 201388 carrying deltahog1 gene at 25 ppm after 4 hrs in SD/-Ura medium by Western blot analysis; format: functional, organism-based; how it was run: as §3

Row | Structure (SMILES) | MIC90 (Saccharomyces cerevisiae [1]) | MIC90 (Saccharomyces cerevisiae [2]) | MIC90 (Saccharomyces cerevisiae [3]) | MIC90 (Saccharomyces cerevisiae [4]) | MIC90 (Saccharomyces cerevisiae [5]) | MIC90 (Saccharomyces cerevisiae [6]) | MIC90 (Saccharomyces cerevisiae [7]) | MIC90 (Saccharomyces cerevisiae [8]) | Activity (Saccharomyces cerevisiae [9]) | Activity (Saccharomyces cerevisiae [10]) | Activity (Saccharomyces cerevisiae [11])
1 | CC[C@H]1O[C@@H](/C(C)=C/[C@H](C)/C=C/[C@H]2[C@@H](C)[C@@H]2/C=C/[C@@H]2O[C@H](CC(=O)O)C[C@H](N(C)C)[C@H]2O)CC=C1C [AMBRUTICIN VS3] | > 32 µg/mL | > 32 µg/mL | > 32 µg/mL | 0.5 µg/mL (≈ 0.997 µM) | > 32 µg/mL | > 32 µg/mL | > 32 µg/mL | > 32 µg/mL |  |  | 
2 | N#Cc1c[nH]cc1-c1cccc2c1OC(F)(F)O2 [FLUDIOXONIL] | > 32 µg/mL | > 32 µg/mL | > 32 µg/mL | 2 µg/mL (≈ 8.06 µM) | > 32 µg/mL | > 32 µg/mL | > 32 µg/mL | > 32 µg/mL |  |  | 
3 | CC[C@H]1O[C@@H](/C(C)=C/[C@H](C)/C=C/[C@H]2[C@@H](C)[C@@H]2/C=C/[C@@H]2O[C@H](CC(=O)O)C[C@H](O)[C@H]2O)CC=C1C |  |  |  |  |  |  |  |  | Active | inactive | inactive
4 | C=CC1(C)OC(=O)N(c2cc(Cl)cc(Cl)c2)C1=O (configuration not stated) [VINCLOZOLIN] | > 32 µg/mL | > 32 µg/mL | > 32 µg/mL | 16 µg/mL (≈ 55.9 µM) | > 32 µg/mL | > 32 µg/mL | > 32 µg/mL | > 32 µg/mL |  |  | 
